Values belong to the compound of their own block, whether it stands above or below them.
Assays:
KIN10 mutant 3 = KIN10 mutant 3 (Arabidopsis thaliana, UniProt Q38997, K63A/K69A/L73A/R65A/R66A); experiment: MST binding of ATP to KIN10 mutant 3; conditions: fig. S5
Method in brief: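 KIN10 kinase-domain mutant 3 (K63A-R65A-R66A-K69A-L73A), N-His6, expressed in E. coli BL21(DE3), Ni-NTA purified. Protein labeled with NT647 via NHS coupling to lysines (30 min on ice), free dye removed by size exclusion into MST buffer (50 mM phosphate pH 7.4, 150 mM NaCl, MgCl2, 1 mM DTT, 0.05% Tween 20).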

WT KIN10 [1] = biological target: T1, WT KIN10 (Arabidopsis thaliana, UniProt Q38997); experiment: MST binding of T6P to WT KIN10 kinase domain
KIN10 R141A = KIN10 R141A (Arabidopsis thaliana, UniProt Q38997, R141A); experiment: MST binding of T6P to KIN10 R141A
Method in brief: (§1)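 N-terminal His6-tagged recombinant KIN10 was expressed in E. coli BL21(DE3), Ni-NTA purified, and NT647-labelled on lysines via NHS coupling. Free dye was removed by size exclusion into MST buffer (50 mM phosphate pH 7.4, 150 mM NaCl, 1 mM DTT, 0.05% Tween 20). 100 nM labelled protein was titrated with serially diluted T6P. Microscale thermophoresis was run at 25°C, 40% MST power and 80% LED power.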

[2] = biological target: KIN10 mutant 1 (R23A-R32A-K34A) (Arabidopsis thaliana, UniProt Q38997, K34A/R23A/R32A); experiment: MST binding of T6P to KIN10 mutant 1
Method in brief: (§2)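 Alanine-substituted KIN10 kinase domain was made by overlap PCR and cloned into pET28a. It was expressed with an N-terminal His6 tag in E. coli BL21(DE3) and Ni-NTA purified. Protein was NT647-NHS labelled and desalted into phosphate buffer pH 7.4 with NaCl, DTT and Tween 20. 100 nM labelled protein was mixed with a T6P serial dilution, and MST was read at 25°C (40% MST, 80% LED power).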

[3] = biological target: KIN10 mutant 2 (R52A-R53A-K54A-K56A) (Arabidopsis thaliana, UniProt Q38997, K54A/K56A/R52A/R53A); experiment: MST binding of T6P to KIN10 mutant 2
Method in brief: as §2

[4] = biological target: T2, KIN10 mutant 3 (K63A-R65A-R66A-K69A-L73A) (Arabidopsis thaliana, UniProt Q38997, K63A/K69A/L73A/R65A/R66A); experiment: MST binding of T6P to KIN10 mutant 3
GRIK1-KIN10 = conditions: MST; ref Zhai et al. ([9]); cited from earlier work
WT KIN10 [5] = biological target: T1, WT KIN10; experiment: KIN10 kinase activity assay with SPS peptide, WT KIN10; assay type: biochemical
[6] = biological target: plant α-catalytic subunit of SnRK1 (Arabidopsis thaliana, UniProt Q38997); experiment: Inhibition of the SnRK1 α-catalytic subunit by sugar phosphates; assay type: biochemical; conditions: table S4
KIN10 mutant 2 = KIN10 mutant 2 (Arabidopsis thaliana, UniProt Q38997, K54A/K56A/R52A/R53A); experiment: KIN10 kinase activity assay with SPS peptide, mutant 2; assay type: biochemical; conditions: 1 mM T6P, 200 ng KIN10 mutant 2 and 200 ng GRIK1
KIN10 K63A = KIN10 K63A (Arabidopsis thaliana, UniProt Q38997, K63A); experiment: MST binding of T6P to KIN10 K63A
Method in brief: as §1

KIN10 K63A-R66A-R141A = KIN10 K63A-R66A-R141A (Arabidopsis thaliana, UniProt Q38997, K63A/R141A/R66A); experiment: biochemical; assay type: binding
KIN10 R66A = KIN10 R66A (Arabidopsis thaliana, UniProt Q38997, R66A); experiment: MST binding of T6P to KIN10 R66A
Method in brief: as §1

KIN10 mutant 1 = KIN10 mutant 1 (Arabidopsis thaliana, UniProt Q38997, K34A/R23A/R32A); experiment: KIN10 kinase activity assay with SPS peptide, mutant 1; assay type: biochemical; conditions: 1 mM T6P, 200 ng KIN10 mutant 1 and 200 ng GRIK1
[7] = biological target: T2, KIN10 mutant 3 (K63A-R65A-R66A-K69A-L73A); experiment: KIN10 kinase activity assay with SPS peptide, mutant 3; assay type: biochemical; conditions: 1 mM T6P, 50 nM KIN10 mutant 3 plus 50 nM GRIK1

T2 sequence (Q38997 19-271 K63A/R65A/R66A/K69A/L73A limits assumed): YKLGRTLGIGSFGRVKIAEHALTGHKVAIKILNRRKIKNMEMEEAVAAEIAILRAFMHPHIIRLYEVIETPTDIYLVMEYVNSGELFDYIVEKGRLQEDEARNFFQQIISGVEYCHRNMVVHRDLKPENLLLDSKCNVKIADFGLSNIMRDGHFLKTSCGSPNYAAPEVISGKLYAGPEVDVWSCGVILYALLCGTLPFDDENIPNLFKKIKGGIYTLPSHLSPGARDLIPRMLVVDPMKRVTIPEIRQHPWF
T1 sequence (Q38997 19-271 limits assumed): as the sequence (Q38997 19-271 K63A/R65A/R66A/K69A/L73A limits assumed) above, with A45K, A47R, A48R, A51K, A55L counted along it
KIN10 K63A-R66A-R141A, sequence (Q38997 19-271 K63A/R66A/R141A limits assumed): as the sequence (Q38997 19-271 K63A/R65A/R66A/K69A/L73A limits assumed) above, with A47R, A51K, A55L, R123A counted along it
KIN10 K63A, sequence (Q38997 19-271 K63A limits assumed): as the sequence (Q38997 19-271 K63A/R65A/R66A/K69A/L73A limits assumed) above, with A47R, A48R, A51K, A55L counted along it
KIN10 mutant 2 (R52A-R53A-K54A-K56A), sequence (Q38997 19-271 R52A/R53A/K54A/K56A limits assumed): as the sequence (Q38997 19-271 K63A/R65A/R66A/K69A/L73A limits assumed) above, with R34A, R35A, K36A, K38A, A45K, A47R, A48R, A51K, A55L counted along it
KIN10 mutant 1 (R23A-R32A-K34A), sequence (Q38997 19-271 R23A/R32A/K34A limits assumed): as the sequence (Q38997 19-271 K63A/R65A/R66A/K69A/L73A limits assumed) above, with R5A, R14A, K16A, A45K, A47R, A48R, A51K, A55L counted along it
KIN10 mutant 3, sequence (Q38997 19-271 K63A/R65A/R66A/K69A/L73A limits assumed): as the sequence (Q38997 19-271 K63A/R65A/R66A/K69A/L73A limits assumed) above
plant α-catalytic subunit of SnRK1, sequence (Q38997 19-271 limits assumed): as the sequence (Q38997 19-271 K63A/R65A/R66A/K69A/L73A limits assumed) above, with A45K, A47R, A48R, A51K, A55L counted along it
KIN10 R141A, sequence (Q38997 19-271 R141A limits assumed): as the sequence (Q38997 19-271 K63A/R65A/R66A/K69A/L73A limits assumed) above, with A45K, A47R, A48R, A51K, A55L, R123A counted along it
KIN10 R66A, sequence (Q38997 19-271 R66A limits assumed): as the sequence (Q38997 19-271 K63A/R65A/R66A/K69A/L73A limits assumed) above, with A45K, A47R, A51K, A55L counted along it
KIN10 mutant 2, sequence (Q38997 19-271 R52A/R53A/K54A/K56A limits assumed): as the sequence (Q38997 19-271 K63A/R65A/R66A/K69A/L73A limits assumed) above, with R34A, R35A, K36A, K38A, A45K, A47R, A48R, A51K, A55L counted along it
KIN10 mutant 1, sequence (Q38997 19-271 R23A/R32A/K34A limits assumed): as the sequence (Q38997 19-271 K63A/R65A/R66A/K69A/L73A limits assumed) above, with R5A, R14A, K16A, A45K, A47R, A48R, A51K, A55L counted along it

Kd for ATP, mutant 3 compared with WT KIN10 (KIN10 mutant 3): no change
Structure (SMILES): Nc1ncnc2c1ncn2[C@@H]1O[C@H](COP(=O)(O)OP(=O)(O)OP(=O)(O)O)[C@@H](O)[C@H]1O [ATP, adenosine triphosphate]

Structure (SMILES): O=P(O)(O)OC[C@H]1O[C@H](O[C@H]2O[C@H](CO)[C@@H](O)[C@H](O)[C@H]2O)[C@H](O)[C@@H](O)[C@@H]1O [T6P, trehalose 6-phosphate]
Kd (WT KIN10 [1]): 28 ± 4 µM
Kd (KIN10 R141A): 52 ± 7 µM
Kd [2]: 26 ± 6 µM
Kd by MST ([2]; KIN10 mutant 1, Table 1 series): no significant difference
Kd [3]: 34 ± 5 µM
Kd by MST ([3]; KIN10 mutant 2, Table 1 series): no significant difference
Kd [4]: 165 ± 21 µM
reduction of affinity of T6P binding versus WT KIN10 ([4]; mutant 3 versus WT): fivefold
reduction of affinity of GRIK1 for KIN10 on T6P binding (GRIK1-KIN10): threefold
IC50 (WT KIN10 [5]): 40 µM
change of basal activity of WT KIN10 on addition of T6P (WT KIN10 [5]; 1 mM T6P, 50 nM KIN10, no GRIK1): doubling
inhibition of the plant α-catalytic subunit of SnRK1 [6]: specifically inhibited
activation of mutant 2 by GRIK1 in the presence of T6P (KIN10 mutant 2): reduced
Kd (KIN10 K63A): 47 ± 7 µM
increase of Kd versus WT (KIN10 K63A; span over the three single mutants K63A, R66A and R141A, versus WT): 1.9- to 2.5 fold
Kd (KIN10 K63A-R66A-R141A; Kds determined by MST, KIN10 K63A-R66A-R141A, Table 2 series): 143 µM
increase in Kd versus WT (KIN10 K63A-R66A-R141A; triple mutant K63A-R66A-R141A versus WT): sevenfold
Kd (KIN10 R66A): 40 ± 5 µM
activation of mutant 1 by GRIK1 in the presence of T6P (KIN10 mutant 1): reduced
reduction of mutant 3 activation by GRIK1 in the presence of T6P [7]: no reduction

— article PMC11100557 (Science Advances, 2024)
